Experiments:
[1] = MTT cytotoxicity testing on HepG2; assay type: cell-based, human; conditions: human, HepG2 cells
Outline: (§1)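 Cells seeded at 20,000/well in MEM with 10% FBS, grown 24 h at 37 °C under 5% CO₂. Medium then replaced by test compound at final 10–100,000 ng/mL in MEM with 0.5% DMSO, 24 h. MTT added for 4 h; formazan dissolved in 4 mM HCl/0.1% NP-40 in isopropanol. Absorbance read at 590 nm, reference 620 nm. Viability relative to untreated; CC50 by nonlinear regression; three independent replicates.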

C. elegans JD608 strain = experiment: In vitro nematocidal; conditions: Caenorhabditis elegans, 72 h
Outline: (§2)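 C. elegans strains kept on NGM with E. coli. L1 obtained by bleaching and hatching eggs on unseeded NGM at 20 °C (~24 h). Thirty L1 per well, in triplicate, exposed in M9 to test compound at final 10–100,000 ng/mL with 0.5% DMSO, 72 h, 20 °C. Controls: DMSO, albendazole, ivermectin. Motility scored visually by inverted microscope; no movement = dead. EC50 by nonlinear regression; three independent replicates.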

C. elegans CB347 strain = experiment: In vitro nematocidal; set-up: species or system Caenorhabditis elegans
Outline: as §2

[2] = MTT cytotoxicity testing on Caco-2; assay type: cell-based, human; conditions: human, Caco-2 cells
Outline: as §1

C. elegans N2 strain = experiment: In vitro nematocidal; set-up: species or system Caenorhabditis elegans
Outline: as §2

[3] = test system: T. spiralis muscle-stage larvae (L1); experiment: In vitro nematocidal; set-up: species or system Trichinella spiralis
Outline: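 Female ICR mice (8 weeks old) were infected orally with 100 larvae. Muscle larvae were recovered at day 60 by 0.7% pepsin/0.7% HCl digestion and kept in RPMI with 10% FCS and penicillin/streptomycin. Thirty larvae per well, in triplicate, with test compound at final 10–100,000 ng/mL and 0.5% DMSO, 72 h, 37 °C. Controls: DMSO, albendazole, ivermectin. EC50 by nonlinear regression; three independent replicates.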

[4] = test system: T. spiralis muscle larvae; set-up: species or system Trichinella spiralis
Outline: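 Muscle larvae were exposed to one concentration of test compound or to 0.5% DMSO. Extraction: cold methanol twice, then water, with freeze–thaw cycles and centrifugation at 4 °C; pooled extracts dried. Separation on C18 at 40 °C, 0.3 mL/min, formic acid water/acetonitrile gradient. Q-TOF ESI±, IDA with survey scan m/z 100–1000; pooled QCs. Processed in MS-DIAL and MetaboAnalyst; 3 biological × 2 technical replicates.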

[5] = no reference given; cited from earlier work
HepG2 cells = experiment: MTT cytotoxicity testing on HepG2; assay type: cell-based, human; conditions: HepG2, 24 h exposure, MTT; mean ± S.E.
Outline: as §1

Caco-2 cells = experiment: MTT cytotoxicity testing on Caco-2; assay type: cell-based, human; conditions: Caco-2, 24 h exposure, MTT; mean ± S.E.
Outline: as §1

[6] = T. spiralis metabolite, quercetin at EC50 vs DMSO
[7] = T. spiralis, quercetin at EC50 vs DMSO control

COc1ccc([C@@H]2CC(=O)c3c(O)cc(O)cc3O2)cc1O [Hesperetin, hesperetin]
CC50 at 24 h [1]: > 1000 µM | EC50 (C. elegans JD608 strain): 51.7 ± 2.92 µM | EC50 (C. elegans CB347 strain; Caenorhabditis elegans, 72 h): > 1000 µM | CC50 at 24 h [2]: 56.3 ± 6.18 µM | EC50 (C. elegans N2 strain; Caenorhabditis elegans, 72 h): 283 ± 23.9 µM

COc1ccc(-c2cc(=O)c3c(OC)c(OC)c(OC)c(OC)c3o2)cc1 [Tangeretin, tangeretin]
CC50 at 24 h [1]: 251 ± 35 µM | EC50 (C. elegans JD608 strain): 43.1 ± 11.2 µM | EC50 (C. elegans CB347 strain; Caenorhabditis elegans, 72 h): > 1000 µM | CC50 at 24 h [2]: 531 ± 70.3 µM | EC50 (C. elegans N2 strain; Caenorhabditis elegans, 72 h): > 1000 µM

CCCSc1ccc2nc(NC(=O)OC)[nH]c2c1 [ABZ, albendazole, reference compound]
CC50 at 24 h [1]: > 1000 µM | EC50 (C. elegans JD608 strain): 788 ± 22.6 µM | EC50 ([3]; Trichinella spiralis, 72 h): 129 ± 34.1 µM | EC50 (C. elegans CB347 strain; Caenorhabditis elegans, 72 h): > 1000 µM | CC50 at 24 h [2]: > 1000 µM | EC50 (C. elegans N2 strain; Caenorhabditis elegans, 72 h): 672 ± 73 µM

O=c1c(O)c(-c2ccc(O)c(O)c2)oc2cc(O)cc(O)c12 [Quercetin, quercetin]
CC50 at 24 h [1]: > 1000 µM | EC50 (C. elegans JD608 strain): 45.3 ± 4.92 µM | Log2 (FC) 1-Heptadecanoyl-sn-glycero-3-phosphocholine [4, 6]: -1.6835 | Log2 (FC) 3-Phosphoglyceric Acid [4, 6]: -1.0514 | Log2 (FC) 7alpha-Hydroxy-4-cholesten-3-one [4, 6]: 2.1364 | Log2 (FC) Arachidonic acid [4, 6]: -1.1472 | Log2 (FC) Coenzyme q6 [4, 6]: 1.8385 | Log2 (FC) Deoxyguanosine [4, 6]: -2.4539 | Log2 (FC) Inosine [4, 6]: -2.6373 | Log2 (FC) LacCer(d18:1/16:0) [4, 6]: 2.6728 | Log2 (FC) Lignoceric acid [4, 6]: 4.0956 | Log2 (FC) Linoleic acid [4, 6]: 2.1922 | Log2 (FC) Linolenic acid [4, 6]: 2.7081 | Log2 (FC) LysoPC(0:0/18:0) [4, 6]: -1.4886 | Log2 (FC) LysoPE(0:0/16:0) [4, 6]: -1.8636 | Log2 (FC) LysoPE(0:0/18:2(9Z,12Z)) [4, 6]: -1.4991 | Log2 (FC) Menaquinone 4 [4, 6]: 2.2163 | Log2 (FC) N-Acetyl-D-Galactosamine [4, 6]: 4.5233 | Log2 (FC) PC(P-18:1(9Z)/P-16:0) [4, 6]: 2.1307 | Log2 (FC) Phosphatidylethanolamine [4, 6]: -1.0876 | Log2 (FC) Tetradecanoylcarnitine [4, 6]: -2.0664 | Log2 (FC) Vitamin K1 [4, 6]: 1.8127 | Down-regulated features [4, 7]: 68 | Up-regulated features [4, 7]: Around 204 | EC50 ([3]; Trichinella spiralis, 72 h): 147 ± 28.2 µM | Oral bioavailability [5]: < 5% | EC50 (C. elegans CB347 strain; Caenorhabditis elegans, 72 h): 76.2 ± 7.4 µM | CC50 at 24 h [2]: > 1000 µM | EC50 (C. elegans N2 strain; Caenorhabditis elegans, 72 h): 80.5 ± 20.3 µM

CC[C@H](C)[C@H]1O[C@]2(CC[C@@H]1C)C[C@@H]1C[C@@H](C/C=C(\C)[C@@H](O[C@H]3C[C@H](OC)[C@@H](O[C@H]4C[C@H](OC)[C@@H](O)[C@H](C)O4)[C@H](C)O3)[C@@H](C)/C=C/C=C3\CO[C@@H]4[C@H](O)C(C)=C[C@@H](C(=O)O1)[C@]34O)O2 [IVM, ivermectin, reference compound]
CC50 (HepG2 cells): 14.9 ± 1.39 µM | EC50 ([3]; T. spiralis muscle-stage larvae, 72 h at 37 °C, motility, mean ± S.E.): 107 ± 7.89 µM | EC50 (C. elegans CB347 strain; C. elegans CB347 (albendazole-resistant), L1, 72 h at 20 °C, motility, mean ± S.E.): 15.4 ± 6.07 µM | CC50 (Caco-2 cells): 20 ± 5.28 µM | EC50 (C. elegans N2 strain; C. elegans N2 (wild type), L1, 72 h at 20 °C, motility, mean ± S.E.): 17.7 ± 1.85 µM

O=c1cc(-c2ccc(O)cc2)oc2cc(O)cc(O)c12 [Apigenin, apigenin]
CC50 at 24 h [1]: 53.3 ± 4.52 µM | EC50 (C. elegans JD608 strain): 51.3 ± 1.46 µM | EC50 ([3]; Trichinella spiralis, 72 h): > 1000 µM | EC50 (C. elegans CB347 strain; Caenorhabditis elegans, 72 h): 55.8 ± 4.89 µM | CC50 at 24 h [2]: > 1000 µM | EC50 (C. elegans N2 strain; Caenorhabditis elegans, 72 h): 218 ± 11.2 µM

C[C@@H]1O[C@@H](O[C@H]2[C@H](Oc3cc(O)c4c(c3)O[C@H](c3ccc(O)cc3)CC4=O)O[C@H](CO)[C@@H](O)[C@@H]2O)[C@H](O)[C@H](O)[C@H]1O [Naringin, naringin]
CC50 at 24 h [1]: > 1000 µM | EC50 (C. elegans JD608 strain): > 1000 µM | EC50 (C. elegans CB347 strain; Caenorhabditis elegans, 72 h): > 1000 µM | CC50 at 24 h [2]: 249 ± 65.3 µM | EC50 (C. elegans N2 strain; Caenorhabditis elegans, 72 h): > 1000 µM
